Experimental data as given in PMC3992716 (European journal of pharmacology, 2013).

Tests used:
[1] = target: α2(2)β2(2)α5 (Homo sapiens, UniProt P17787+P30532+Q15822); experiment: two-electrode voltage clamp, Xenopus oocytes, agonist-evoked response; type: cell-based
[2] = target: T1, α4(2)β2(2)α5 (Homo sapiens, UniProt P17787+P30532+P43681); experiment: cell-based
[3] = target: T2, α4β2α6β2β3 (Homo sapiens, UniProt P17787+P43681+Q05901+Q15825); experiment: cell-based
[4] = target: T2, α4β2α6β2β3; type: cell-based
Procedure, shortened: (§1)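 Xenopus oocytes defolliculated with collagenase, clamped at −60 mV and perfused with Ringer's containing 1 μM atropine. Rising test compound concentrations were co-applied with control ACh (100 μM for α4(2)β2(2)α5, 30 μM for α4β2α6β2β3), alternating with ACh alone; fresh cells were used if ACh controls fell below 75%. Peak currents were normalised to the preceding ACh control.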

[5] = target: T1, α4(2)β2(2)α5; type: cell-based
Procedure, shortened: as §1

T1 sequence (P43681 27-627): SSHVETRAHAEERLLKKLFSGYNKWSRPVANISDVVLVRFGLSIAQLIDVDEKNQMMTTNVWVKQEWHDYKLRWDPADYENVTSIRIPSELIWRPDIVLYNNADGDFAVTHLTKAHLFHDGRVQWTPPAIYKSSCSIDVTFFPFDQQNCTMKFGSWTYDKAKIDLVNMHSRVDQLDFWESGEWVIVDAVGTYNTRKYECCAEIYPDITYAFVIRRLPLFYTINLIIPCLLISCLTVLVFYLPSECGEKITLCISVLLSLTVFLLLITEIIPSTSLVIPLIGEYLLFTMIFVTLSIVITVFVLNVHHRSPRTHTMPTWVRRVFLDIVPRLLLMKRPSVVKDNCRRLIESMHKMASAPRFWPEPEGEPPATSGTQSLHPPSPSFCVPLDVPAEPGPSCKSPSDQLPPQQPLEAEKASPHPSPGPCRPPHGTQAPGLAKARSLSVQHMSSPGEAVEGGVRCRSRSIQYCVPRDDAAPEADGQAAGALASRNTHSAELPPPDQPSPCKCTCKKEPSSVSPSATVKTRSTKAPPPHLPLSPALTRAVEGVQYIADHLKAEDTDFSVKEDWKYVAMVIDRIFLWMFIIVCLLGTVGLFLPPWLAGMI
T1 sequence (P17787 26-502): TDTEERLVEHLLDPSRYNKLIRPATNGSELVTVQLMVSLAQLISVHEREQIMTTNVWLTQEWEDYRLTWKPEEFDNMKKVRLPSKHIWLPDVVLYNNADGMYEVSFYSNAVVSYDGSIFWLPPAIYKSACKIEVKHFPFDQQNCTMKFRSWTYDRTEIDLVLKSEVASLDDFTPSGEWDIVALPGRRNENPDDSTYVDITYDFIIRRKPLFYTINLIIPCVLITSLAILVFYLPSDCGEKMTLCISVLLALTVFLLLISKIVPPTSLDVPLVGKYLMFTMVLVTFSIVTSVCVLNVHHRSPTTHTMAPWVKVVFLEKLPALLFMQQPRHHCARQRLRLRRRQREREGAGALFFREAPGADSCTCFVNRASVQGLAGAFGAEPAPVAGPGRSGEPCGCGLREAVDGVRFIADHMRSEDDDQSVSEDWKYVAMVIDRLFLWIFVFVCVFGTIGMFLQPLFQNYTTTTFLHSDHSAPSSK
T1 sequence (P30532 23-468): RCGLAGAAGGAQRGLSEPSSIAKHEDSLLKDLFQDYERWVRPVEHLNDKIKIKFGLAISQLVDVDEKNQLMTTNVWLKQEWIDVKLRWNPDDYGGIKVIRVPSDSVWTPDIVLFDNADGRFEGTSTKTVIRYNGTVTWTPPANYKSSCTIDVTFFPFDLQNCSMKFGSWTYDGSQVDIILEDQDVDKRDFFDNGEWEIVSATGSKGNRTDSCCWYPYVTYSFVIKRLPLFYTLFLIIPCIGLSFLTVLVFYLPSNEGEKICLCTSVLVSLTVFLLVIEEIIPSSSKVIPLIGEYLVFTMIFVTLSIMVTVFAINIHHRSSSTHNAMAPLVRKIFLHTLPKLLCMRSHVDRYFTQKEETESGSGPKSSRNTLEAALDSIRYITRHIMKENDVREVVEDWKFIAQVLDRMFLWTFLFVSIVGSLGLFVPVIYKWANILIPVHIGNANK
T2 sequence (P43681 27-627): as the sequence (P43681 27-627) above
T2 sequence (P17787 26-502): as the sequence (P17787 26-502) above
T2 sequence (Q15825 26-494): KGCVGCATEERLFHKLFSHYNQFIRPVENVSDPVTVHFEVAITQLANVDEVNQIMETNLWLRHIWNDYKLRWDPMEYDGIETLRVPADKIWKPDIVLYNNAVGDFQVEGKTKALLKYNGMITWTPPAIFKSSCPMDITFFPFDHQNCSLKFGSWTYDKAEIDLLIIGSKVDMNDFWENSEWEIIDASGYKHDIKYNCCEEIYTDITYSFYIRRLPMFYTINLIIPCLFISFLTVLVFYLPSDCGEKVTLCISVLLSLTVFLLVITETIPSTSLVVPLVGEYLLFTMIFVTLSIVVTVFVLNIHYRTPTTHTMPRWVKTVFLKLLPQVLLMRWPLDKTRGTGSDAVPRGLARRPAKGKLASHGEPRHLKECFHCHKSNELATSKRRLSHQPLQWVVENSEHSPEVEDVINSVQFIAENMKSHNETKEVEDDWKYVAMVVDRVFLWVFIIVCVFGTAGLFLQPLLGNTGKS
T2 sequence (Q05901 22-458): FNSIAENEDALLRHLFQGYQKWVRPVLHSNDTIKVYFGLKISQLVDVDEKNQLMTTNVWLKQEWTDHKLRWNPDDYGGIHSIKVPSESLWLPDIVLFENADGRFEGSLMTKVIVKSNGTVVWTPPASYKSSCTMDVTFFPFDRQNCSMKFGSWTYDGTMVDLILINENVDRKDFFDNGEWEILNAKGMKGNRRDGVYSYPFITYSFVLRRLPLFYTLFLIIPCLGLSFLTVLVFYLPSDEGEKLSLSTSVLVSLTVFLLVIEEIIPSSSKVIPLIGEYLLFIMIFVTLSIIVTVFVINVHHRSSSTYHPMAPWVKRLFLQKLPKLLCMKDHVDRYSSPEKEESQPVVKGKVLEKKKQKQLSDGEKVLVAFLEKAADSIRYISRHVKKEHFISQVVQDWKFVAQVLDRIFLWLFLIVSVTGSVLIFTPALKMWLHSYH
Chain of α2(2)β2(2)α5 (Q15822 27-529): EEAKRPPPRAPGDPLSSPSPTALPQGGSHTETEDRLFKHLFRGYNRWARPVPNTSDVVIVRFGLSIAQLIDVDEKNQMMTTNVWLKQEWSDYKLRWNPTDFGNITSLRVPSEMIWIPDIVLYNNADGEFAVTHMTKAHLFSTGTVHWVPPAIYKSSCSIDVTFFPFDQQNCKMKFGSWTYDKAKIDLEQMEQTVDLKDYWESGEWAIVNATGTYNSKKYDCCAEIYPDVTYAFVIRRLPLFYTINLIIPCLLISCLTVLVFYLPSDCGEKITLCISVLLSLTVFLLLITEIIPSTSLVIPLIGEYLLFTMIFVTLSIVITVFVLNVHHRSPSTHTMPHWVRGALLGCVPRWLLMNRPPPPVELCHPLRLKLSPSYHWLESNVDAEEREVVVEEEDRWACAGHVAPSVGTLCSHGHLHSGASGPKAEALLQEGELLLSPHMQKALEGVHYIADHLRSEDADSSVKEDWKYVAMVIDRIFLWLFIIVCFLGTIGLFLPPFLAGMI
Chain of α2(2)β2(2)α5 (P17787 26-502): as the sequence (P17787 26-502) above
Chain of α2(2)β2(2)α5 (P30532 23-468): as the sequence (P30532 23-468) above

IC50 [4] [µM]	IC50 [5] [µM]	Structure (SMILES)	EC50 [1] [µM]	EC50 [2] [µM]	EC50 [3] [µM]
		CN1CCC[C@H]1c1cccnc1 [nicotine]	1.6 ± 0.2		
		CCOc1cncc(/C=C/CCNC)c1 [TC-2559]	6.2 ± 1	1.6 ± 0.3	1.7 ± 0.3
13 ± 5	35 ± 5	CNC1(C)C2CCC(C2)C1(C)C (stereo not drawn) [R(-)Mecamylamine, N-2,3,3-tetramethylbicyclo[2.2.1]heptan-2-amine]			
14 ± 7	12 ± 1	CN[C@@]1(C)[C@@H]2CC[C@@H](C2)C1(C)C [S(+)Mecamylamine, N-2,3,3-tetramethylbicyclo[2.2.1]heptan-2-amine]			
